Experimental data gathered from unrelated publications.
Protocols differ between the studies behind these lines.
Melanocortin receptor 5: Melanocortin receptor 5 (Mus musculus, UniProt P41149)
Ppara: Peroxisome proliferator-activated receptor alpha (Ppara, Mus musculus, UniProt P23204)
GRM4: Metabotropic glutamate receptor 4 (GRM4, Homo sapiens, UniProt Q14833)

| SMILES | target | read-out | action | method | EC50 |
| --- | --- | --- | --- | --- | --- |
| N=C(N)NCCC[C@H](NC(=O)[C@@H](N)CC(=O)O)C(=O)N[C@@H](Cc1ccccc1)C(=O)NCC(=O)O | Melanocortin receptor 5 | reporter gene | agonist | – | > 100 µM |
| C[C@@H]1NC(=O)[C@H](CCCNC(=N)N)NC(=O)[C@H](Cc2ccccc2)NC(=O)[C@H](Cc2ccccc2)NC(=O)[C@H](CCCNC(=N)N)NC(=O)[C@@H]2CCCN2C(=O)[C@H]2CCCN2C(=O)[C@H](Cc2ccccc2)NC1=O | Melanocortin receptor 5 | reporter gene | agonist | – | > 100 µM |
| Cc1nc(-c2ccc(C(F)(F)F)cc2)sc1C(=O)NCc1ccc(OC(C)(C)C(=O)O)cc1 | Ppara | reporter gene | agonist | luciferase | 0.098 µM |
| CSCC[C@H](N)C(=O)NCC(=O)N[C@@H](Cc1c[nH]cn1)C(=O)N[C@@H](Cc1ccccc1)C(=O)N[C@@H](CCCNC(=N)N)C(=O)N[C@@H](Cc1c[nH]c2ccccc12)C(=O)O | Melanocortin receptor 5 | reporter gene | agonist | – | 4.43 µM |
| CCN(C(=O)C1CCN(S(=O)(=O)c2ccc3[nH]ncc3c2)CC1)[C@H](C)c1ccccc1 | Muscarinic acetylcholine receptor M4 (CHRM4, Homo sapiens, UniProt P08173) | calcium signal | agonist | – | > 30 µM |
| CCCC[C@H](NC(=O)[C@@H](NC(=O)[C@@H](N)Cc1ccc(O)cc1)C(C)C)C(=O)NCC(=O)N[C@@H](Cc1c[nH]cn1)C(=O)N[C@@H](Cc1ccccc1)C(=O)N[C@@H](CCCN=C(N)N)C(=O)N[C@@H](Cc1c[nH]c2ccccc12)C(=O)N[C@@H](CC(=O)O)C(=O)N[C@@H](CCCN=C(N)N)C(=O)N[C@@H](Cc1ccccc1)C(=O)NCC(=O)O | Melanocortin receptor 5 | reporter gene | agonist | – | 0.14 µM |
| O=C(Nc1ccc(N2C(=O)c3ccccc3C2=O)c(Cl)c1)c1ncccc1Cl | Metabotropic glutamate receptor 1 (GRM1, Homo sapiens, UniProt Q13255) | calcium signal | positive allosteric modulator | – | 1.26 µM |
| COC(=O)c1ccc(-n2c(C)cc(C(=O)CSc3ccc(NC(C)=O)cc3)c2C)cc1 | GRM4 | calcium signal | positive allosteric modulator | – | 3.31 µM |
| COc1ccc(-c2nsc(NC(=O)[C@@H]3C[C@H]3C)c2C)cc1 | GRM4 | calcium signal | agonist | – | > 25 µM |
| CC(C)(Oc1ccc(C(=O)c2ccc(Cl)cc2)cc1)C(=O)O | Ppara | reporter gene | agonist | luciferase | 35.8 µM |
